pIC50: −log10 of the molar value. Active and inactive are the calls of the source. No cut-off for these calls is given here.
Columns and labels:
Homo sapiens = species: Homo sapiens; experiment: Selectivity index, ratio of IC50 for human recombinant MAO-B to IC50 for human recombinant MAO-A
Procedure, shortened: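 Selectivity index for MAO A = IC50(MAO B)/IC50(MAO A), with both human isoforms assayed against kynuramine substrate.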

Rattus norvegicus [1] = experiment: In vivo inhibition of MAO-A in Sprague-Dawley rat assessed as 5-hydroxyindoleacetic acid in brain striatum at 100 umol/kg, sc after 1 hr by HPLC/EC analysis relative to control; format: functional; design: scale not given: the % may be the effect or the level left
Procedure, shortened: (§1)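 Freely moving rats dosed subcutaneously and sacrificed 1 h later. Striatal DOPAC, 3-MT and 5-HIAA were measured post mortem and expressed as % of saline control (n = 4). Significance was by Student's t-test, P < 0.05.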

Rattus norvegicus [2] = experiment: In vivo inhibition of MAO-A in Sprague-Dawley rat assessed as 3-methoxytyramine level in brain striatum at 100 umol/kg, sc after 1 hr by HPLC/EC analysis relative to control; format: functional; design: scale not given: the % may be the effect or the level left; procedure, shortened: as §1
[3] = molecular target: T1, Amine oxidase [flavin-containing] A (Homo sapiens, UniProt P21397); experiment: Inhibition of human recombinant MAO-A assessed as kynuramine oxidation to 4-hydroxyquinoline after 40 mins by LC-MS/MS analysis
T1 sequence (P21397 whole entry): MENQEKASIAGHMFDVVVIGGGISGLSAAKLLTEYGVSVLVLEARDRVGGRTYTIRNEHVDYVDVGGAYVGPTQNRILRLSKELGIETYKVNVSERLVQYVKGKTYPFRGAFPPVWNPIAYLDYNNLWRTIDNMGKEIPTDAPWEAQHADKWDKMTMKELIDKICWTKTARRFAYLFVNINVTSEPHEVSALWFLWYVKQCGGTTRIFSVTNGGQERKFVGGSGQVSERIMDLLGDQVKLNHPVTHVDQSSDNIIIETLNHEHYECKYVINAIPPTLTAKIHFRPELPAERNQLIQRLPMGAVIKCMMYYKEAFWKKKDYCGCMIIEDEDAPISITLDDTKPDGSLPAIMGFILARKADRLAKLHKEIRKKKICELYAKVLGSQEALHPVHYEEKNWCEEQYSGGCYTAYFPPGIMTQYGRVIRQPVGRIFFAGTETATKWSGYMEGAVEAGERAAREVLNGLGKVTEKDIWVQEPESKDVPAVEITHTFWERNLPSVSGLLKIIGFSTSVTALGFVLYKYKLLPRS
Procedure, shortened: (§2)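 Human MAO A and MAO B inhibition using kynuramine as a mixed substrate for both isoforms. IC50 is given as the mean ± SE of duplicate determinations.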

D(2) dopamine receptor = D(2) dopamine receptor (Homo sapiens, UniProt P14416); experiment: Antagonist activity at dopamine D2 receptor (unknown origin) expressed in HEK cells co-expressing Gqi5 assessed as inhibition of dopamine-induced effect by FLIPR assay; format: cell-based, HEK293
[4] = Metabolic stability in rat liver microsomes assessed as compound remaining at 5 uM after 60 mins by LC-MS/MS analysis; format: ADME; settings: read-out: Stability
Procedure, shortened: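 Incubation with rat liver microsomes, read as % of compound remaining after 60 min.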

Rattus norvegicus [5] = experiment: In vivo inhibition of MAO-A in Sprague-Dawley rat assessed as 3,4-dihydroxyphenylacetic acid level in brain striatum at 100 umol/kg, sc after 1 hr by HPLC/EC analysis relative to control; format: functional; design: scale not given: the % may be the effect or the level left; procedure, shortened: as §1
[6] = molecular target: T2, Amine oxidase [flavin-containing] B (Homo sapiens, UniProt P27338); experiment: Inhibition of human recombinant MAO-B assessed as kynuramine oxidation to 4-hydroxyquinoline after 40 mins by LC-MS/MS analysis; procedure, shortened: as §2
T2 sequence (P27338 whole entry): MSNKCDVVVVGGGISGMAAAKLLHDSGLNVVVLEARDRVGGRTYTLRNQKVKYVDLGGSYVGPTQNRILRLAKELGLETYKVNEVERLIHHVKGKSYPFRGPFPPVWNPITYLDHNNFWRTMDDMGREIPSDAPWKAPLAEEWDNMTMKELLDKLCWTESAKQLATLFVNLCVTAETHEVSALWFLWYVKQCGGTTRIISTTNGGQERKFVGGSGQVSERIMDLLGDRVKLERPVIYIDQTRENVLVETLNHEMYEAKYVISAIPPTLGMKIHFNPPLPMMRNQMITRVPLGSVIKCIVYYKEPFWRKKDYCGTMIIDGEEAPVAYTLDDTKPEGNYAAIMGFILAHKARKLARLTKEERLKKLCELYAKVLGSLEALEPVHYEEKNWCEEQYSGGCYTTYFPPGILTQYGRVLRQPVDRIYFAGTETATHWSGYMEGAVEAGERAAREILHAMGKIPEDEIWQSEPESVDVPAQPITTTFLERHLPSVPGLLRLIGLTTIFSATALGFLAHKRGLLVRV

[7] = Aqueous solubility of the compound in saline solution; format: physicochemical
Rattus norvegicus [8] = experiment: In vivo inhibition of MAO-A in Sprague-Dawley rat assessed as 3,4-dihydroxyphenylacetic acid level in brain striatum at 37 umol/kg, sc after 1 hr by HPLC/EC analysis relative to control; format: functional; design: scale not given: the % may be the effect or the level left; procedure, shortened: as §1
Rattus norvegicus [9] = experiment: In vivo inhibition of MAO-A in Sprague-Dawley rat assessed as 3-methoxytyramine level in brain striatum at 37 umol/kg, sc after 1 hr by HPLC/EC analysis relative to control; format: functional; design: scale not given: the % may be the effect or the level left; procedure, shortened: as §1
Rattus norvegicus [10] = experiment: In vivo inhibition of MAO-A in Sprague-Dawley rat assessed as 5-hydroxyindoleacetic acid in brain striatum at 37 umol/kg, sc after 1 hr by HPLC/EC analysis relative to control; format: functional; design: scale not given: the % may be the effect or the level left; procedure, shortened: as §1
[11] = molecular target: Sodium-dependent dopamine transporter (Homo sapiens) (UniProt Q01959); experiment: Displacement of [3H]BTCP from human dopamine transporter at 1 uM relative to control
Procedure, shortened: (§3)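 Competition binding run by a contract lab, read as % inhibition of control specific binding at a single test concentration. Radioligand per target: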

[12] = molecular target: Sodium-dependent serotonin transporter (Homo sapiens) (UniProt P31645); experiment: Displacement of [3H]-imipramine from human serotonin transporter at 10 uM relative to control; procedure, shortened: as §3
[13] = molecular target: T3, 5-hydroxytryptamine receptor 1A (Homo sapiens) (UniProt P08908); experiment: Displacement of [3H]8-OH-DPAT from human 5-HT1A receptor at 1 uM relative to control; procedure, shortened: as §3
T3 sequence (whole entry): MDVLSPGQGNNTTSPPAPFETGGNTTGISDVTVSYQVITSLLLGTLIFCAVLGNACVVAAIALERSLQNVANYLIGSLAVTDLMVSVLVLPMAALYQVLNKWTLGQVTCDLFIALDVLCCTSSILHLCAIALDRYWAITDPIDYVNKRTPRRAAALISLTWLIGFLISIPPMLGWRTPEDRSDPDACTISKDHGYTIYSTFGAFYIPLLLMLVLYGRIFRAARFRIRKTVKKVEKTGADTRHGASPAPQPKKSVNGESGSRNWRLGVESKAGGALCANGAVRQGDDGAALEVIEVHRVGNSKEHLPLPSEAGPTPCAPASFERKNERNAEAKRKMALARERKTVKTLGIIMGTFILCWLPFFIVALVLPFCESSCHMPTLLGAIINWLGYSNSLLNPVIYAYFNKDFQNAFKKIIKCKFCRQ

[14] = molecular target: 5-hydroxytryptamine receptor 2A (Homo sapiens) (UniProt P28223); experiment: Displacement of [3H]-ketanserin from human 5-HT2A receptor at 1 uM relative to control; procedure, shortened: as §3
Rattus norvegicus [15] = experiment: In vivo inhibition of MAO-A in Sprague-Dawley rat assessed as decrease in 3,4-dihydroxyphenylacetic acid level in brain striatum at 43 umol/kg, sc up to 2 hrs by microdialysis method; format: functional, organism-based
Procedure, shortened: (§4)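 Single subcutaneous dose to freely moving rats. Striatal DOPAC and 3-MT were sampled by microdialysis and measured by HPLC/EC over 2 h after dosing at time 0. Levels are expressed as % of saline control (n = 1–2).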

[16] = molecular target: Adrenergic receptor alpha-2 (Rattus norvegicus) (UniProt P22086+P19328+P22909); experiment: Displacement of [3H]-RX-821002 from rat alpha-2 adrenergic receptor at 1 uM relative to control; procedure, shortened: as §3
Rattus norvegicus [17] = experiment: In vivo inhibition of MAO-A in Sprague-Dawley rat assessed as increase in 3-methoxytyramine level in brain striatum at 43 umol/kg, sc up to 2 hrs by microdialysis method; format: functional, organism-based; procedure, shortened: as §4
[18] = molecular target: Sodium-dependent noradrenaline transporter (Homo sapiens) (UniProt P23975); experiment: Displacement of [3H]-nisoxetin from human norepinephrine transporter at 1 uM relative to control; procedure, shortened: as §3
[19] = molecular target: Histamine H1 receptor (Homo sapiens) (UniProt P35367); experiment: Displacement of histamine from human histamine H1 receptor at 1 uM relative to control; procedure, shortened: as §3
[20] = molecular target: Adrenergic receptor alpha-1 (Rattus norvegicus) (UniProt P15823+P23944+P43140); experiment: Displacement of [3H]-prazosin from rat alpha-1 adrenergic receptor at 10 uM relative to control; procedure, shortened: as §3

D(2) dopamine receptor, sequence (P14416 whole entry): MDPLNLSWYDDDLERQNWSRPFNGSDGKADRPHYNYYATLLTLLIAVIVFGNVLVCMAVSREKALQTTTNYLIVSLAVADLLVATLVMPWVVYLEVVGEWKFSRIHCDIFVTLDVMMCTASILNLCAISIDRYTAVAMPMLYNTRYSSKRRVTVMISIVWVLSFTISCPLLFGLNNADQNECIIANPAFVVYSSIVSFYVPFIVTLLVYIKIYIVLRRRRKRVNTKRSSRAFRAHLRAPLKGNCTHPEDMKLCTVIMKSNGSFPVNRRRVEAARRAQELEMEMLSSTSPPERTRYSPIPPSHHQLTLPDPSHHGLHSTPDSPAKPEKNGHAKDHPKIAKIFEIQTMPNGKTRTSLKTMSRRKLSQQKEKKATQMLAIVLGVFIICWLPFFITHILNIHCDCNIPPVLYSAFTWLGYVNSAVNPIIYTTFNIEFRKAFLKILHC
Sodium-dependent noradrenaline transporter (Homo sapiens), sequence (P23975 whole entry): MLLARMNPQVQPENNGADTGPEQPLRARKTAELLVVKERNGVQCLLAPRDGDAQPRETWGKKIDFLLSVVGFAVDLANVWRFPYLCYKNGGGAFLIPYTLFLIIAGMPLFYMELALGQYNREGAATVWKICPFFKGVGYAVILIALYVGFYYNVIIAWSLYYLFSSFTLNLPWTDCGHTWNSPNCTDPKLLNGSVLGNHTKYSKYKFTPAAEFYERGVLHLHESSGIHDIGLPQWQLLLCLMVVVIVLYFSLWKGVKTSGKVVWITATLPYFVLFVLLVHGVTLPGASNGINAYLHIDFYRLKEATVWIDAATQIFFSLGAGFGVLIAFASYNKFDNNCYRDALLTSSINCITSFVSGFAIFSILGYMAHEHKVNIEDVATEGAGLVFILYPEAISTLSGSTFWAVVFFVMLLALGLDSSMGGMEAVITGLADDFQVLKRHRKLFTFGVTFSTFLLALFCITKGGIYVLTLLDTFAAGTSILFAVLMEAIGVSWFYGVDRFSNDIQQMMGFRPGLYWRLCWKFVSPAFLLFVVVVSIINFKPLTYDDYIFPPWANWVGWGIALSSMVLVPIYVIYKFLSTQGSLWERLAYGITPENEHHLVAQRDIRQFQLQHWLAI
5-hydroxytryptamine receptor 2A (Homo sapiens), sequence (P28223 whole entry): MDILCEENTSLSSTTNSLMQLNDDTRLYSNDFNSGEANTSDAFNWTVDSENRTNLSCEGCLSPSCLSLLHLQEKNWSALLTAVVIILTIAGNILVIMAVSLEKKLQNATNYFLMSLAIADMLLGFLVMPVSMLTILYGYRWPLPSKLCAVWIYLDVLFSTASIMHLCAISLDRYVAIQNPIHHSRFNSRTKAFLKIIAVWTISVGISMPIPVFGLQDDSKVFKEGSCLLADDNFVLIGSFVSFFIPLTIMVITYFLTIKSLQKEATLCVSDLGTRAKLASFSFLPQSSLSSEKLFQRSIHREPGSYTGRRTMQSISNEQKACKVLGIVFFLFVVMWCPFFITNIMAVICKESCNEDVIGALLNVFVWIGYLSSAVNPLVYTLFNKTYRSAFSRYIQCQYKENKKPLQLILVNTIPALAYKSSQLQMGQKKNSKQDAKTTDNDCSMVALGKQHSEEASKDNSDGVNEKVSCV
Histamine H1 receptor (Homo sapiens), sequence (P35367 whole entry): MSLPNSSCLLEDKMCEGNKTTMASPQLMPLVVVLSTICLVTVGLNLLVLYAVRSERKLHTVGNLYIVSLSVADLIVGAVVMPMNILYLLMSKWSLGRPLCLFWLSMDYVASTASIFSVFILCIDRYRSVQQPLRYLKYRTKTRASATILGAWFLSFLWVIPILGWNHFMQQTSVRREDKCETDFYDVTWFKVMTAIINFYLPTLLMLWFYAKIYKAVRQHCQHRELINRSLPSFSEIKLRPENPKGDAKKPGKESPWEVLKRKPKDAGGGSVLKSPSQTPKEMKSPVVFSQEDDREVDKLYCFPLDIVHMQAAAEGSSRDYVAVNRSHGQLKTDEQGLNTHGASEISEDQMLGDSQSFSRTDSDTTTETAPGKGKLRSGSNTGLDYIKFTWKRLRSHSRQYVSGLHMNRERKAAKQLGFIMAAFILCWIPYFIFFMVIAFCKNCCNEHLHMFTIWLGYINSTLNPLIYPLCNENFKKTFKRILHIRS
Sodium-dependent serotonin transporter (Homo sapiens), sequence (P31645 whole entry, looked up): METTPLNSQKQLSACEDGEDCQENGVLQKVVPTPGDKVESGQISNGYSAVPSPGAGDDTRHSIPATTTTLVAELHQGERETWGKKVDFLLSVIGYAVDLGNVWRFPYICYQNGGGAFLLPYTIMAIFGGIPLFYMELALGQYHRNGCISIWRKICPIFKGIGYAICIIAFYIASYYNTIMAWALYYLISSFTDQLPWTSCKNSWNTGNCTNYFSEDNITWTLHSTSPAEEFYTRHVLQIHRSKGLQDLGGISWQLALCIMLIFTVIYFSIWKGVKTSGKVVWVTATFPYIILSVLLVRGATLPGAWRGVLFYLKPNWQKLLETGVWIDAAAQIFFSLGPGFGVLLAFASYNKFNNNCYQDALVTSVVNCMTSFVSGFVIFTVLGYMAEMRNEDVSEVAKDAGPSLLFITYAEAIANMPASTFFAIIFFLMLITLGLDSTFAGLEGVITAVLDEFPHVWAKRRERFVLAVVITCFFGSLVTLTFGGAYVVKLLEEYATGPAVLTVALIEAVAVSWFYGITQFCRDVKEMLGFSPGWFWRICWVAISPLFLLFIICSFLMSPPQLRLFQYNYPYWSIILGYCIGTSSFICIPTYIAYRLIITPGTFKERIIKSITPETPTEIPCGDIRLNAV
Sodium-dependent dopamine transporter (Homo sapiens), sequence (Q01959 whole entry): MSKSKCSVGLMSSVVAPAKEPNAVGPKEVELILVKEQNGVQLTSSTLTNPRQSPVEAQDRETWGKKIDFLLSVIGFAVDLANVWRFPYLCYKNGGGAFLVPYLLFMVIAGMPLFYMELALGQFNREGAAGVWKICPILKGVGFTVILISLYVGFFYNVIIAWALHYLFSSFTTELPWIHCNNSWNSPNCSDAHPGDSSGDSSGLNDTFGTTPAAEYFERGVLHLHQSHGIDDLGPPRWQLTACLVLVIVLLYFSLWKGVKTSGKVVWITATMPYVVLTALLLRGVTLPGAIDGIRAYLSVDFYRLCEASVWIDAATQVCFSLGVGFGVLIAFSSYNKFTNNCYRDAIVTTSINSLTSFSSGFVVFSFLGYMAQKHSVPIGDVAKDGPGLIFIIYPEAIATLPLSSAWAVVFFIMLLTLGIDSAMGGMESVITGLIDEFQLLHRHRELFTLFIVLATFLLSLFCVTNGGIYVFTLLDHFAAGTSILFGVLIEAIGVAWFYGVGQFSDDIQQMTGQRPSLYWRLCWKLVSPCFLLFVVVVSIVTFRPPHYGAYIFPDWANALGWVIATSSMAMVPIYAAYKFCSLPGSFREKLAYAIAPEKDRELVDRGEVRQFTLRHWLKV

COc1ccc2oc(=O)c(CN3CCCC3)cc2c1
Ratio IC50 (Homo sapiens): > 22.3

CCCNCc1cc2ccccc2oc1=O
Activity (Rattus norvegicus [1]): 116%
Activity (Rattus norvegicus [2]): 89%
pIC50 [3]: 4.77
pIC50 (D(2) dopamine receptor): < 4.52
remaining at 1 h, 5 µM [4]: 0%
Activity (Rattus norvegicus [5]): 70%
pIC50 [6]: 4.21

Cl.O=c1oc2ccc(C(F)(F)F)cc2cc1CN1CCCC1
solubility [7]: > 5000 µg/mL

O=c1oc2ccc(OCc3ccccc3)cc2cc1CN1CCCC1
pIC50 [3]: < 4.00
pIC50 [6]: < 4.00

O=c1oc2ccc([N+](=O)[O-])cc2cc1CN1CCCC1
Activity (Rattus norvegicus [1]): 118%
Activity (Rattus norvegicus [2]): 75%
pIC50 [3]: < 4.00
pIC50 (D(2) dopamine receptor): < 4.52
Activity (Rattus norvegicus [5]): 105%
pIC50 [6]: < 4.00

Cl.O=c1oc2ccccc2cc1CN1CCCC1
solubility [7]: > 5000 µg/mL

CCCOc1ccc2oc(=O)c(CN3CCCC3)cc2c1
pIC50 [3]: 5.67
Ratio IC50 (Homo sapiens): 10.3
pIC50 [6]: 4.65

CCCNCc1cc2ccccc2oc1=O.Cl
solubility [7]: > 5000 µg/mL

O=c1oc2ccc(OC(F)(F)F)cc2cc1CN1CCCC1
pIC50 [3]: 5.37
pIC50 (D(2) dopamine receptor): < 4.59
Ratio IC50 (Homo sapiens): > 23.5
remaining at 1 h, 5 µM [4]: 3%
pIC50 [6]: < 4.00

O=C(NCCN1CCOCC1)c1ccc(Cl)cc1 [MOCLOBEMIDE]
Activity (Rattus norvegicus [8]): 18%
Activity (Rattus norvegicus [9]): 398%
Activity (Rattus norvegicus [10]): 80%

Nc1ccc2oc(=O)c(CN3CCCC3)cc2c1
inhibition [11]: 0%
inhibition [12]: 1%
inhibition [13]: 0%
inhibition [14]: -4%
Ratio IC50 (Homo sapiens): > 26.5
inhibition (Rattus norvegicus [15]): Active
inhibition [16]: 2%
inhibition (Rattus norvegicus [17]): Active
inhibition [18]: -2%
inhibition [19]: 13%
inhibition [20]: 4%

COc1ccc2oc(=O)c(CN3CCCC3)cc2c1.Cl
solubility [7]: > 5000 µg/mL

Cl.O=c1oc2ccc([N+](=O)[O-])cc2cc1CN1CCCC1
solubility [7]: > 5000 µg/mL
